The results in this text go back to ChEMBL document CHEMBL4622977, “A CNS-Targeting Prodrug Strategy for Nuclear Receptor Modulators” (J Med Chem, 2020).

Data set [1] can be described thus: Prodrug conversion in C57BL/6 mouse brain assessed as GW7604 level at 9.14 umol/kg, ip measured after 1 hr in presence of FAAH inhibitor PF-3845 by LC-MS/MS analysis. Particulars: in vivo. The class given is ADME, organism-based. In short, it runs like this:
(§1)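 Male C57BL/6 mice (n=3) received PF-3845 at 1 mg/kg i.p., then prodrug at […] i.p. 1 h later; comparators received prodrug alone. Vehicle was DMSO. Whole brain was taken 1 h after prodrug and homogenized in water with d₆-sobetirome internal standard. It was extracted with EtOAc/MeCN and parent acid was measured by LC-MS/MS; mean ± SEM, 2-tailed unpaired t test.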

Data set [2] in a line: AUC (0.5 to 6 hrs) in C57BL/6 mouse brain assessed as GW7604 level at 9.14 umol/kg, ip by LC-MS/MS analysis. It counts as ADME, organism-based. The following applies: in vivo. Set-up: time 0.5-6 hr, dose 9.14 umol/kg, route intraperitoneal. In a few lines:
(§2)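 Male wild-type C57BL/6 mice (8−10 weeks, n=3 per time point) received parent drug or equimolar prodrug at […] i.p. in DMSO. Brain and serum were collected at 0.5, 2 and 6 h. Parent acid was quantified by LC-MS/MS against vehicle-tissue standard curves with d₆-sobetirome internal standard. AUC0.5–6 h was computed from the time course; mean ± SEM.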

Data set [3] is described as follows: AUC (0.5 to 6 hrs) in C57BL/6 mouse serum assessed as GW7604 level at 9.14 umol/kg, ip by LC-MS/MS analysis. The class given is ADME, organism-based. More on the design: time lower 0.5 hr, dose 9.14 umol/kg, time upper 6 hr, route intraperitoneal. Particulars: in vivo. In a few lines:
as §2

The nature of data set [4]: Brain to serum concentration ratio, Kp of the compound in C57BL/6 mouse assessed as GW7604 level at 9.14 umol/kg, ip by LC-MS/MS analysis. It counts as ADME, organism-based. In short, it runs like this:
(§3)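 Brain-to-serum ratio Kp was calculated from brain and serum parent-drug AUC0.5–6 h (ng/g*h). These AUCs came from male C57BL/6 mice (n=3 per time point) given parent drug or equimolar prodrug at […] i.p. in DMSO, sampled at 0.5, 2 and 6 h. Parent acid was quantified by LC-MS/MS with d₆-sobetirome internal standard.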

Data set [5] can be described thus: AUC (0.5 to 6 hrs) in C57BL/6 mouse serum assessed as [4-(4-hydroxy-3-iodophenoxy)-3,5-diiodophenyl]acetic acid level at 9.14 umol/kg, ip by LC-MS/MS analysis. It counts as ADME, organism-based. More on the design: dose 9.14 umol/kg, time 0.5-6 hr, route intraperitoneal. Particulars: in vivo. In a few lines: as §2
Data set [6] is described as follows: Brain to serum concentration ratio, Kp of the compound in C57BL/6 mouse assessed as [4-(4-hydroxy-3-iodophenoxy)-3,5-diiodophenyl]acetic acid level at 9.14 umol/kg, ip by LC-MS/MS analysis. The class given is ADME, organism-based. In short, it runs like this:
as §3

A short description of data set [7]: Prodrug conversion in C57BL/6 mouse brain assessed as [4-(4-hydroxy-3-iodophenoxy)-3,5-diiodophenyl]acetic acid level at 9.14 umol/kg, ip measured after 1 hr in presence of FAAH inhibitor PF-3845 by LC-MS/MS analysis. The class given is ADME, organism-based. The following applies: in vivo. In short, it runs like this: as §1
Data set [8] in a line: AUC (0.5 to 6 hrs) in C57BL/6 mouse brain assessed as [4-(4-hydroxy-3-iodophenoxy)-3,5-diiodophenyl]acetic acid level at 9.14 umol/kg, ip by LC-MS/MS analysis. The class given is ADME, organism-based. The following applies: in vivo. More on the design: dose 9.14 umol/kg, time upper 6 hr, time lower 0.5 hr, route intraperitoneal. In short, it runs like this: as §2
The nature of data set [9]: AUC (0.5 to 6 hrs) in C57BL/6 mouse brain assessed as tazarotenic acid level at 9.14 umol/kg, ip by LC-MS/MS analysis. More on the design: time lower 0.5 hr, dose 9.14 umol/kg, time upper 6 hr, route intraperitoneal. The following applies: in vivo. The class given is ADME, organism-based. In short, it runs like this: as §2
The subject of data set [10] is Mus musculus. The data set is described as follows: In vivo agonist activity at RAR in C57BL/6 mouse assessed upregulation of Adam10 gene expression in brain at 9.14 umol/kg, ip administered once daily for 7 days by Trizol reagent based RT-qPCR analysis. It counts as functional, organism-based. In short, it runs like this: (§4)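 Male C57BL/6 mice (n=5) were dosed once daily for 7 days i.p. with parent drug at […], equimolar prodrug, or vehicle. The vehicle was 1:1:8 Kolliphor:NMP:water. Target gene expression was compared between groups per tissue by 2-tailed unpaired t test.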
On the technique in general: In qPCR the cycle at which signal appears reflects the starting amount.

Data set [11] is described as follows: Hepatotoxicity in C57BL/6 mouse assessed effect on Rarres2 gene expression at 9.14 umol/kg, ip administered once daily for 7 days by Trizol reagent based RT-qPCR analysis. The following applies: in vivo, 168 h.
The nature of data set [12]: Prodrug conversion in C57BL/6 mouse brain assessed as tazarotenic acid level at 9.14 umol/kg, ip measured after 1 hr in presence of FAAH inhibitor PF-3845 by LC-MS/MS analysis. The class given is ADME, organism-based. The following applies: in vivo. In a few lines:
as §1

The nature of data set [13]: AUC (0.5 to 6 hrs) in C57BL/6 mouse serum assessed as tazarotenic acid level at 9.14 umol/kg, ip by LC-MS/MS analysis. The following applies: in vivo. The class given is ADME, organism-based. Set-up: time lower 0.5 hr, dose 9.14 umol/kg, time upper 6 hr, route intraperitoneal. In a few lines: as §2
The nature of data set [14]: Brain to serum concentration ratio, Kp of the compound in C57BL/6 mouse assessed as tazarotenic acid level at 9.14 umol/kg, ip by LC-MS/MS analysis. It counts as ADME, organism-based. In a few lines:
as §3

Data set [15] in a line: Prodrug conversion in C57BL/6 mouse brain assessed as tesaglitazar level at 9.14 umol/kg, ip measured after 1 hr in presence of FAAH inhibitor PF-3845 by LC-MS/MS analysis. It counts as ADME, organism-based. The following applies: in vivo. In short, it runs like this:
as §1

Data set [16] can be described thus: Renal toxicity in C57BL/6 mouse assessed effect on Fasn gene expression in kidney at 9.14 umol/kg, ip administered once daily for 7 days by Trizol reagent based RT-qPCR analysis. It counts as organism-based. Particulars: in vivo, 168 h. In a few lines:
as §4

In data set [17] the test system is Mus musculus. As to the kind of experiment: In vivo agonist activity at PPAR in C57BL/6 mouse assessed upregulation of Pgc1-alpha gene expression at 9.14 umol/kg, ip administered once daily for 7 days by Trizol reagent based RT-qPCR analysis. It counts as functional, organism-based. In short, it runs like this:
as §4

Data set [18] can be described thus: AUC (0.5 to 6 hrs) in C57BL/6 mouse brain assessed as tesaglitazar level at 9.14 umol/kg, ip by LC-MS/MS analysis. Particulars: in vivo. The class given is ADME, organism-based. More on the design: time upper 6 hr, dose 9.14 umol/kg, time lower 0.5 hr, route intraperitoneal. In short, it runs like this:
as §2

The nature of data set [19]: AUC (0.5 to 6 hrs) in C57BL/6 mouse serum assessed as tesaglitazar level at 9.14 umol/kg, ip by LC-MS/MS analysis. It counts as ADME, organism-based. More on the design: time lower 0.5 hr, dose 9.14 umol/kg, time upper 6 hr, route intraperitoneal. Particulars: in vivo. In a few lines: as §2
A short description of data set [20]: Brain to serum concentration ratio, Kp of the compound in C57BL/6 mouse assessed as tesaglitazar level at 9.14 umol/kg, ip by LC-MS/MS analysis. The class given is ADME, organism-based. In short, it runs like this:
as §3

The nature of data set [21]: AUC (0.5 to 6 hrs) in C57BL/6 mouse serum at 9.14 umol/kg, ip by LC-MS/MS analysis. It counts as ADME, organism-based. Set-up: time upper 6 hr, dose 9.14 umol/kg, time lower 0.5 hr, route intraperitoneal. Particulars: in vivo. In short, it runs like this:
as §2

For data set [22] the following is noted: mouse, in vivo, ip.
A short description of another data set: in vivo. The following applies: C57BL/6, mouse, brain/serum, ip, 9.14 umol/kg.
A short description of data set [23]: AUC (0.5 to 6 hrs) in C57BL/6 mouse serum assessed as GW3965 level at 9.14 umol/kg, ip by LC-MS/MS analysis. It counts as ADME, organism-based. Set-up: time 0.5-6 hr, dose 9.14 umol/kg, route intraperitoneal. The following applies: in vivo. In short, it runs like this: as §2
The nature of data set [24]: AUC (0.5 to 6 hrs) in C57BL/6 mouse brain assessed as GW3965 level at 9.14 umol/kg, ip by LC-MS/MS analysis. The class given is ADME, organism-based. Set-up: dose 9.14 umol/kg, time 0.5-6 hr, route intraperitoneal. The following applies: in vivo, BLD = below limit of detection. In a few lines:
as §2

The nature of data set [25]: Prodrug conversion in C57BL/6 mouse brain assessed as GW3965 level at 9.14 umol/kg, ip measured after 1 hr in presence of FAAH inhibitor PF-3845 by LC-MS/MS analysis. It counts as ADME, organism-based. The following applies: in vivo. In a few lines: as §1
A short description of data set [26]: AUC (0.5 to 6 hrs) in C57BL/6 mouse brain assessed as bexarotene level at 9.14 umol/kg, ip by LC-MS/MS analysis. More on the design: dose 9.14 umol/kg, time 0.5-6 hr, route intraperitoneal. It counts as ADME, organism-based. The following applies: in vivo, BLD = below limit of detection. In short, it runs like this:
as §2

Data set [27] in a line: Prodrug conversion in C57BL/6 mouse brain assessed as bexarotene level at 9.14 umol/kg, ip measured after 1 hr in presence of FAAH inhibitor PF-3845 by LC-MS/MS analysis. It counts as ADME, organism-based. Particulars: in vivo. In short, it runs like this:
as §1

A short description of data set [28]: AUC (0.5 to 6 hrs) in C57BL/6 mouse serum assessed as bexarotene level at 9.14 umol/kg, ip by LC-MS/MS analysis. Set-up: dose 9.14 umol/kg, time 0.5-6 hr, route intraperitoneal. It counts as ADME, organism-based. The following applies: in vivo. In a few lines: as §2

The structures appear in SMILES notation. Activity calls are given as the source filed them. No cut-off for these calls is given here.

Consider `CC/C(=C(\c1ccc(O)cc1)c1ccc(/C=C/C(=O)NC)cc1)c1ccccc1`, for which, in data set [1], the Drug metabolism entry is listed as “Metabolite_Notdetected”. Also, the AUC in [2] is 18.03 ng·h/g; in data set [3], 17.77 ng·h/g. In addition, in [4], the Kp was determined as 1.01.
Consider `CNC(=O)Cc1cc(I)c(Oc2ccc(O)c(I)c2)c(I)c1`, for which the AUC in data set [5] is 4020 ng·h/g; in [8], 155.8 ng·h/g. Further, the Kp in data set [6] is recorded as 0.039. The Drug metabolism entry in [7] is recorded as “Metabolite_Detected”.
For the compound `CNC(=O)c1ccc(C#Cc2ccc3c(c2)C(C)(C)CCS3)nc1`, the figures for the AUC in data set [9] and in data set [13] were 104 ng·h/g and 51.34 ng·h/g, respectively. Moreover, the result in the data set with Mus musculus [10] was Active. In addition, the Activity result in data set [11] is “Non-Toxic”. Besides, in data set [12], the Drug metabolism result was “Metabolite_Notdetected”. In data set [14], the partition ratio (Kp) came out at 2.03.
Regarding `CCO[C@@H](Cc1ccc(OCCc2ccc(OS(C)(=O)=O)cc2)cc1)C(=O)NC`, in data set [15], the Drug metabolism result is listed as “Metabolite_Notdetected”. In [16], the Activity result is reported as “Non-Toxic”. Moreover, the result with Mus musculus [17] was Active. Also, the AUC in [18] stood at 21.9 ng·h/g; in data set [19], 374.1 ng·h/g. The Kp in data set [20] was determined as 0.06.
`O=C(O)Cc1cc(I)c(Oc2ccc(O)c(I)c2)c(I)c1` [TIRATRICOL] displayed an AUC in [21] of 5108 ng·h/g.
On to `CCO[C@@H](Cc1ccc(OCCc2ccc(OS(C)(=O)=O)cc2)cc1)C(=O)O` [TESAGLITAZAR], for which the figures for the AUC in data set [21] and in [22] were 2107 ng·h/g and 7.3 ng·h/g, respectively. Moreover, in [16], the Activity entry is “Toxic”. Also, the outcome with Mus musculus [17] was inactive. Moreover, the Kp in “in vivo” turned out to be 0.004.
On to `CNC(=O)Cc1cccc(OCCCN(Cc2cccc(C(F)(F)F)c2Cl)CC(c2ccccc2)c2ccccc2)c1`, for which the AUC in [23] was 155.4 ng·h/g; in data set [24], “Bld”. Moreover, the Drug metabolism entry in data set [25] is on record as “Metabolite_Notdetected”.
For `C=C(c1ccc(C(=O)NC)cc1)c1cc2c(cc1C)C(C)(C)CCC2(C)C`, the AUC entry in data set [26] is “Bld”; in data set [28], 4.933 ng·h/g. Besides, the Drug metabolism entry in data set [27] was “Metabolite_Notdetected”.
For the compound `O=C(O)Cc1cccc(OCCCN(Cc2cccc(C(F)(F)F)c2Cl)CC(c2ccccc2)c2ccccc2)c1`, the AUC in data set [21] came to 8853 ng·h/g; in data set [22], 1867 ng·h/g. Further, the Kp in “in vivo” was 0.21.

The Kp is the ratio of the level in a tissue or fluid to that in plasma or blood.
